Consider four compounds from ChEMBL document CHEMBL5346868 (Eur J Med Chem, 2023).

Some results are limits rather than exact numbers.

METTL3/METTL14, sequence (Q86U44 whole entry): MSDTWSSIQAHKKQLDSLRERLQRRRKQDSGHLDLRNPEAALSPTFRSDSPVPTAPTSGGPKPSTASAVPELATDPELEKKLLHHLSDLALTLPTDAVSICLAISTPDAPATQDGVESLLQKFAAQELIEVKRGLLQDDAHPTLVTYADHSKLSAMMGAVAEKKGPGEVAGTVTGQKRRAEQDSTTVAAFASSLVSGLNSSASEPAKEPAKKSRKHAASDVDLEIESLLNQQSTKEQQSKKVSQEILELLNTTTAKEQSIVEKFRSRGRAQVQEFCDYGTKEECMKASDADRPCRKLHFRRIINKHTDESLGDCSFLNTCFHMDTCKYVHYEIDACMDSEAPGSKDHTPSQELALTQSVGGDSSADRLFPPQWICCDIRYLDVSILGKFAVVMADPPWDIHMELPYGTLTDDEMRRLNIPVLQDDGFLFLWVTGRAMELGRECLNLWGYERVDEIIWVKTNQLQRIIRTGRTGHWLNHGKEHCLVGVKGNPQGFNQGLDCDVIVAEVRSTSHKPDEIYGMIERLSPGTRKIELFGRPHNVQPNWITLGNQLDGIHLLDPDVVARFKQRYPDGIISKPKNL
METTL3/METTL14, sequence (Q9HCE5 whole entry, further chain): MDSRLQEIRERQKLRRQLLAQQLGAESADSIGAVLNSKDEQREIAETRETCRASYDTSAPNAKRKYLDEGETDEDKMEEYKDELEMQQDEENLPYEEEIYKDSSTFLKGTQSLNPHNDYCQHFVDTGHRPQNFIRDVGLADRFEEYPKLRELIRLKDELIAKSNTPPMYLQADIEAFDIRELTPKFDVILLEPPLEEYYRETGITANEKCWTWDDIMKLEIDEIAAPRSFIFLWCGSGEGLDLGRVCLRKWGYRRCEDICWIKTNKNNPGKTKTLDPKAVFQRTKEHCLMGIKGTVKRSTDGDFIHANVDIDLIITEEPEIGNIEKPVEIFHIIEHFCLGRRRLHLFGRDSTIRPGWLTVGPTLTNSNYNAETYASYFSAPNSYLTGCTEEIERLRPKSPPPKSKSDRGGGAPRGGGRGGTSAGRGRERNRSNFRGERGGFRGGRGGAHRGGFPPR

System in one series: not listed separately
Nature of the series: Selectivity index, ratio of CC50 for human RD cells to EC50 for antiviral activity against human Enterovirus 71. To be noted: read-out: Ratio CC50/EC50. It is filed as toxicity. In outline: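 SI is calculated as CC50 on uninfected RD cells divided by EC50 in the 3-day EV71 BrCr CPE-reduction MTS assay.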
Consider `OC[C@H]1O[C@@H](n2ccc3c(NCc4cccc(Cl)c4)ncnc32)[C@H](O)[C@@H]1O`, for which the selectivity ratio was over 301.
With `CSC[C@H]1O[C@@H](n2cnc3c(NC(C)c4cccc(Cl)c4)ncnc32)[C@H](O)[C@@H]1O` (some centres not stated), the selectivity ratio came out at 10.5.
As to `OC[C@H]1O[C@@H](n2cnc3c(NCc4cccc(Cl)c4)ncnc32)[C@H](O)[C@@H]1O`, the selectivity ratio is 403.
Still for that read-out and setting: for `CC(Nc1ncnc2c1ncn2[C@@H]1O[C@H](CO)[C@@H](O)[C@H]1O)c1cccc(Cl)c1` (some centres not stated) the value was over 93.5.

Another series relates to SARS-CoV-2. The series can be described thus: Antiviral activity against SARS-CoV-2 BetaCoV/Belgium/GHB-03021/2020 infected in african green monkey Vero cells assessed as decline in virus induced cytopathogenicity measured after 4 days by argon laser scanning microscopic analysis. It is filed as functional, organism-based. To be noted: Severe acute respiratory syndrome coronavirus 2, BetaCoV/Belgium/GHB-03021/2020, Vero, 96 h. A general note: Damage to the host cells serves as the signal in cytopathic effect assays.
As usually defined, the EC50 is the concentration needed to bring the measured effect to its halfway point. On to `OC[C@H]1O[C@@H](n2ccc3c(NCc4cccc(Cl)c4)ncnc32)[C@H](O)[C@@H]1O`, for which the EC50 was over 100 µM.
For the compound `CSC[C@H]1O[C@@H](n2cnc3c(NC(C)c4cccc(Cl)c4)ncnc32)[C@H](O)[C@@H]1O` (some centres not stated), the EC50 is over 100 µM.
On to `OC[C@H]1O[C@@H](n2cnc3c(NCc4cccc(Cl)c4)ncnc32)[C@H](O)[C@@H]1O`, for which the EC50 is over 100 µM.
Same read-out and setting: as for `CC(Nc1ncnc2c1ncn2[C@@H]1O[C@H](CO)[C@@H](O)[C@H]1O)c1cccc(Cl)c1` (some centres not stated), the figure is over 100 µM.

System in the next series: not listed separately
Nature of the series: Cytotoxicity against african green monkey Vero cells by MTS assay. To be noted: chlorocebus sabaeus. It is filed as toxicity, cell-based.
What is called CC50 is the concentration that lowers cell viability or growth by half. Compound `CC(Nc1ncnc2c1ncn2[C@@H]1O[C@H](CO)[C@@H](O)[C@H]1O)c1cccc(Cl)c1` (some centres not stated) yielded a CC50 of over 100 µM.

System in a further series: not listed separately
The series can be described thus: Cytotoxicity against human RD cells by MTS assay. It is filed as toxicity, cell-based.
Settings: not given
In outline:
(§1)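 Treated, uninfected RD or HeLa cells are run alongside the matching enterovirus CPE assays, with viability read by MTS. CC50 is the concentration giving a 50% adverse effect on host cells.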
For orientation: Tetrazolium assays rely on reduction of a dye to a coloured formazan, in cell work by metabolically active cells.
On to `OC[C@H]1O[C@@H](n2ccc3c(NCc4cccc(Cl)c4)ncnc32)[C@H](O)[C@@H]1O`, for which the CC50 is over 20 µM.
Take `CSC[C@H]1O[C@@H](n2cnc3c(NC(C)c4cccc(Cl)c4)ncnc32)[C@H](O)[C@@H]1O` (some centres not stated): the CC50 was 44.3 µM.
`OC[C@H]1O[C@@H](n2cnc3c(NCc4cccc(Cl)c4)ncnc32)[C@H](O)[C@@H]1O` came in with a CC50 of 42.7 µM.
`CC(Nc1ncnc2c1ncn2[C@@H]1O[C@H](CO)[C@@H](O)[C@H]1O)c1cccc(Cl)c1` (some centres not stated) gave a CC50 of over 100 µM.

System in the next series: not listed separately
Nature of the series: Cytotoxicity against african green monkey Vero E6 cells by MTS assay. To be noted: chlorocebus sabaeus. It is filed as toxicity, cell-based, Vero C1008. In outline: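 Cytotoxicity is measured on treated, uninfected Vero E6 cells in parallel with the antiviral assays, using a standard MTS assay. CC50 is the concentration causing a 50% adverse effect on host cells.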
`OC[C@H]1O[C@@H](n2ccc3c(NCc4cccc(Cl)c4)ncnc32)[C@H](O)[C@@H]1O` showed a CC50 of over 100 µM.
Regarding `CSC[C@H]1O[C@@H](n2cnc3c(NC(C)c4cccc(Cl)c4)ncnc32)[C@H](O)[C@@H]1O` (some centres not stated), the CC50 was 50.8 µM.
`OC[C@H]1O[C@@H](n2cnc3c(NCc4cccc(Cl)c4)ncnc32)[C@H](O)[C@@H]1O` showed a 50% cytotoxic concentration (CC50) of over 100 µM.
For the compound `CC(Nc1ncnc2c1ncn2[C@@H]1O[C@H](CO)[C@@H](O)[C@H]1O)c1cccc(Cl)c1` (some centres not stated), the CC50 was over 100 µM.

Another series has as its system rhinovirus A2. The series can be described thus: Antiviral activity against Human rhinovirus 2 infected in human HeLa cells assessed as reduction of virus induced cytopathic effect incubated for 3 days by MTS assay. To be noted: Rhinovirus A, 72 h. It is filed as functional, organism-based. In outline: (§2)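 Same setup as the EV71 assay: confluent monolayers (Vero A for CVB3; HeLa for CVA21, EV68, HRV-A02, HRV-B14) are infected with virus and treated with a compound dilution series. Incubation is 3 days at 37 °C, 5% CO2, and residual viability is read by MTS. EC50 is the 50% effective concentration, mean of at least 2 independent experiments.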
On to `CC(Nc1ncnc2c1ncn2[C@@H]1O[C@H](CO)[C@@H](O)[C@H]1O)c1cccc(Cl)c1` (some centres not stated), for which the EC50 was over 100 µM.

A further series addresses METTL3/METTL14 (Homo sapiens, UniProt Q86U44). The series can be described thus: Inhibition of human recombinant full length METTL3/human N-terminal FLAG-tagged METTL14 expressed in SF9 cells assessed as methyltransferase residual activity using ssRNA 5'-rUrArC rArCrU rCrGrA rUrCrU rGrGrA rCrUrA rArArG rCrUrG rCrUrC -3' as substrate incubated for 20 mins followed by H-SAM addition measured after 2 hrs by radio isotope reaction system analysis.
Settings: not given
In outline:
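Compound is pre-incubated for 20 min at room temperature, then 1 μM [3H-methyl]SAM is added for 2 h at room temperature. Activity is reported as % remaining, screened at 100 μM, with IC50 from curve fits.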
Broadly, the IC50 is the concentration needed to halve the response being measured. As for `OC[C@H]1O[C@@H](n2ccc3c(NCc4cccc(Cl)c4)ncnc32)[C@H](O)[C@@H]1O`, the IC50 is 58.8 µM.

In the next series the test system is Coxsackievirus A21. Nature of the series: Antiviral activity against Coxsackievirus 21 infected in human HeLa cells assessed as reduction of virus induced cytopathic effect incubated for 3 days by MTS assay. It is filed as functional, organism-based. As to conditions: Enterovirus C, 72 h. An outline of the steps: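 HeLa cells infected with coxsackievirus A21 (~100 CCID50) and treated with a compound dilution series, as in the EV71 set-up. Incubation was 3 days at 37 °C, 5% CO2, with residual viability quantified by MTS. EC50 is the concentration giving 50% antiviral effect. Values are means of ≥2 independent experiments.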
On to `CC(Nc1ncnc2c1ncn2[C@@H]1O[C@H](CO)[C@@H](O)[C@H]1O)c1cccc(Cl)c1` (some centres not stated), for which the EC50 was over 100 µM.

The subject of the next series is Zika virus. Nature of the series: Antiviral activity against ZIKV MR766 infected in african green monkey Vero E6 cells assessed as decline in virus induced cytopathogenicity measured after 5 days by MTS based microscopic analysis. It is filed as functional, organism-based. As to conditions: MR766, Vero C1008, 120 h. An outline of the steps: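 Vero E6 cells (10^4/well) are seeded in MEM with 2% FCS and left to adhere overnight. Cells are then infected with ZIKV MR766 (passaged in C6/36 cells) and given 2-fold serial compound dilutions. After 5 days, CPE is scored by MTS and by microscopy of fixed, stained cells. EC50 is the 50% antiviral effect.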
Take `OC[C@H]1O[C@@H](n2ccc3c(NCc4cccc(Cl)c4)ncnc32)[C@H](O)[C@@H]1O`: the EC50 was over 100 µM.
Consider `CSC[C@H]1O[C@@H](n2cnc3c(NC(C)c4cccc(Cl)c4)ncnc32)[C@H](O)[C@@H]1O` (some centres not stated), for which the EC50 was over 100 µM.
Same read-out and setting: as for `OC[C@H]1O[C@@H](n2cnc3c(NCc4cccc(Cl)c4)ncnc32)[C@H](O)[C@@H]1O`, the figure is over 100 µM; as for `CC(Nc1ncnc2c1ncn2[C@@H]1O[C@H](CO)[C@@H](O)[C@H]1O)c1cccc(Cl)c1` (some centres not stated), over 100 µM.

A further series concerns Coxsackievirus B3. The series can be described thus: Antiviral activity against Coxsackievirus B3 infected in african green monkey Vero cells assessed as reduction of virus induced cytopathic effect incubated for 3 days by MTS assay. It is filed as functional, organism-based. To be noted: Enterovirus B, 72 h. An outline of the steps: as §2
`CC(Nc1ncnc2c1ncn2[C@@H]1O[C@H](CO)[C@@H](O)[C@H]1O)c1cccc(Cl)c1` (some centres not stated): the EC50 is over 100 µM.

The test system of a further series is enterovirus D68. The series can be described thus: Antiviral activity against Human enterovirus 68 infected in human HeLa cells assessed as reduction of virus induced cytopathic effect incubated for 3 days by MTS assay. It is filed as functional, organism-based. As to conditions: Enterovirus D, 72 h. An outline of the steps:
as §2
For the compound `CC(Nc1ncnc2c1ncn2[C@@H]1O[C@H](CO)[C@@H](O)[C@H]1O)c1cccc(Cl)c1` (some centres not stated), the EC50 was over 100 µM.

System in the next series: not listed separately
The series can be described thus: Cytotoxicity against human HeLa cells by MTS assay. It is filed as toxicity, cell-based.
Settings: not given
In outline: as §1
`CC(Nc1ncnc2c1ncn2[C@@H]1O[C@H](CO)[C@@H](O)[C@H]1O)c1cccc(Cl)c1` (some centres not stated) had a CC50 of over 100 µM.

Another series has as its system Enterovirus A71. The series can be described thus: Antiviral activity against human Enterovirus 71 BrCr infected in human RD cells assessed as reduction of virus induced cytopathic effect incubated for 3 days by MTS assay. It is filed as functional, organism-based. To be noted: Enterovirus A, 72 h. In outline:
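Confluent RD cells (EMEM, 10% heat-inactivated FBS) are infected with ~100 CCID50 of EV71 BrCr and treated with a compound dilution series. After 3 days at 37 °C, 5% CO2, residual viability is measured by MTS. EC50 is the concentration giving 50% antiviral effect, from at least 2–3 independent experiments.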
Consider `OC[C@H]1O[C@@H](n2ccc3c(NCc4cccc(Cl)c4)ncnc32)[C@H](O)[C@@H]1O`, for which the EC50 came out at 0.065 µM.
As for `CSC[C@H]1O[C@@H](n2cnc3c(NC(C)c4cccc(Cl)c4)ncnc32)[C@H](O)[C@@H]1O` (some centres not stated), the EC50 is 4.21 µM.
For `OC[C@H]1O[C@@H](n2cnc3c(NCc4cccc(Cl)c4)ncnc32)[C@H](O)[C@@H]1O`, the EC50 came to 0.106 µM.
`CC(Nc1ncnc2c1ncn2[C@@H]1O[C@H](CO)[C@@H](O)[C@H]1O)c1cccc(Cl)c1` (some centres not stated): the EC50 amounted to 1.07 µM.

The next series relates to rhinovirus B14. The series can be described thus: Antiviral activity against Human rhinovirus 14 infected in human HeLa cells assessed as reduction of virus induced cytopathic effect incubated for 3 days by MTS assay. It is filed as functional, organism-based. To be noted: Rhinovirus B, 72 h. An outline of the steps:
as §2
Take `CC(Nc1ncnc2c1ncn2[C@@H]1O[C@H](CO)[C@@H](O)[C@H]1O)c1cccc(Cl)c1` (some centres not stated): the EC50 was over 100 µM.
